ChEMBL document CHEMBL3763129 (Bioorg Med Chem Lett, 2016)
Calls of active or inactive are those of the source. The calls are words filed in the database; no cut-off is given here.

Legend:
BXPC-3 [1] = assay: Antiproliferative activity against human BxPC3 cells assessed as cell viability at 10 uM after 48 hrs by MTS assay; assay type: functional, cell-based
ASPC1 [2] = assay: Antiproliferative activity against human AsPC1 cells assessed as cell viability at 10 uM after 48 hrs by MTS assay; assay type: functional, cell-based
MIA PaCa-2 [3] = assay: Antiproliferative activity against human MIAPaCa2 cells assessed as cell viability at 10 uM after 48 hrs by MTS assay; assay type: functional, cell-based
[4] = Cytotoxicity against human MCF10A cells assessed as cell viability at 10 uM after 48 hrs by MTS assay; assay type: cell-based; conditions: mcf-10a
ASPC1 [5] = assay: Antiproliferative activity against human AsPC1 cells assessed as cell viability at 0.01 to 10 uM after 48 and 72 hrs by MTS assay; assay type: functional, cell-based
BXPC-3 [6] = assay: Antiproliferative activity against human BxPC3 cells assessed as cell viability at 0.01 to 10 uM after 48 and 72 hrs by MTS assay; assay type: functional, cell-based
MIA PaCa-2 [7] = assay: Antiproliferative activity against human MIAPaCa2 cells assessed as cell viability at 0.01 to 10 uM after 48 and 72 hrs by MTS assay; assay type: functional, cell-based
[8] = Cytotoxicity against human MCF10A cells assessed as cell viability at 0.01 to 10 uM after 48 and 72 hrs by MTS assay; assay type: cell-based; conditions: mcf-10a
[9] = molecular target: Proto-oncogene tyrosine-protein kinase Src (Homo sapiens) (UniProt P12931); assay: Binding affinity to Src kinase SH2 domain (unknown origin) at 100 uM by STD-NMR spectroscopy
Procedure, shortened: (§1)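 STD-NMR on recombinant SH2 (SUMO-fusion expressed in E. coli Rosetta2, Ni-purified, tag cleaved) in 100% D2O with trace DMSO-d6; 50 ms Gaussian saturation pulse, saturation and delay times 5.0 s, 16 scans with 720 averages; ligand/protein ratio 5:1 or 20:1 depending on compound.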

[10] = molecular target: T1, Calmodulin/Proto-oncogene tyrosine-protein kinase Src (Homo sapiens) (UniProt P12931+P0DP23); assay: Inhibition of human CaM/Src kinase SH2 domain interaction assessed as apparent association of CaM-Src kinase SH2 domain at 25 fold excess compound concentration by isothermal titration calorimetry; assay type: protein assay
Procedure, shortened: (§2)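 ITC at 27°C: SH2 (0.02mM) premixed with compound in DMSO in cell, titrated with CaM (0.2mM, DMSO matched), 20µl per injection, 300 s spacing; both proteins dialyzed overnight in 10mM Bis-Tris pH6.5, 50mM NaCl, 1mM CaCl2, 0.1mM TCEP; recombinant proteins from E. coli, SUMO tag removed.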

[11] = molecular target: Calmodulin-1 (Homo sapiens) (UniProt P0DP23); assay: Binding affinity to human calmodulin by isothermal titration calorimetry
MIA PaCa-2 [12] = assay: Cytotoxicity against human MIAPaCa2 cells at 1 to 50 uM after 8 days by calcein-AM staining based fluorescence analysis; assay type: functional, cell-based
Procedure, shortened: (§3)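 3D microtumors: 10K MiaPaCa-2 cells in ice-cold HuBiogel (3 mg/ml), 2 mm beads polymerized 5 min at 37C, cultured up to 14 days in DMEM/10% FBS; compound 1–50 µM added every other day (final 5% FBS, 0.5% DMSO); media or DMSO controls; day 1, 7, 14 Calcein-AM (1.0µM) live imaging; proliferation by CellTiter Glo relative to DMSO; 6–8 beads/group.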

MIA PaCa-2 [13] = assay: Cytotoxicity against human MIAPaCa2 cells at 1 to 50 uM after 8 days by CellTiter Glo assay; assay type: functional, cell-based; procedure, shortened: as §3
[14] = molecular target: Proto-oncogene tyrosine-protein kinase Src (Homo sapiens) (UniProt P12931); assay: Binding affinity to Src kinase SH2 domain (unknown origin) at 25 uM by STD-NMR spectroscopy; procedure, shortened: as §1
[15] = molecular target: T1, Calmodulin/Proto-oncogene tyrosine-protein kinase Src (Homo sapiens); assay: Inhibition of human CaM/Src kinase SH2 domain interaction assessed as apparent association of CaM-Src kinase SH2 domain at 10 fold excess compound concentration by isothermal titration calorimetry; assay type: protein assay; procedure, shortened: as §2

| Structure (SMILES) | Activity [9] | Ka [10] [×10⁶ /M] | Activity [11] | Activity [14] | Ka [15] [×10⁶ /M] | Activity (BXPC-3 [1]) | Activity (ASPC1 [2]) | Activity (MIA PaCa-2 [3]) | Activity [4] | Activity (ASPC1 [5]) | Activity (BXPC-3 [6]) | Activity (MIA PaCa-2 [7]) | Activity [8] | Activity (MIA PaCa-2 [12]) | Activity (MIA PaCa-2 [13]) |
| --- | --- | --- | --- | --- | --- | --- | --- | --- | --- | --- | --- | --- | --- | --- | --- |
| O=C1COc2ccc(C(=O)/C=C/c3cc(F)cc4c3OCOC4)cc2N1 |  |  | inactive |  |  | Active | Active | Active | Toxic |  |  |  |  | Active | Active |
| COc1ccc(-c2n[nH]c(NC(=O)c3cccc(S(=O)(=O)N4CCc5ccccc54)c3)n2)cc1 |  |  |  |  |  | Active | Active | Active | Toxic |  |  |  |  |  |  |
| CC/C(=C(\c1ccccc1)c1ccc(OCCN(C)C)cc1)c1ccccc1 |  |  |  |  |  | Active | Active | Active |  |  |  |  |  |  |  |
| N#Cc1ccc(Cc2cnc(NC(=O)CCc3ccc4c(c3)OCO4)s2)cc1 |  |  |  |  |  | Active | Active | Active | Toxic |  |  |  |  |  |  |
| Cc1ccc(Cc2cnc(NC(=O)c3ccc(-n4ccnc4)cc3)s2)cc1 |  |  |  |  |  | Active | Active | Active |  |  |  |  |  |  |  |

Further lines, with some results ahead:

| Activity [9] | Ka [10] [×10⁶ /M] | Activity [11] | Activity [14] | Ka [15] [×10⁶ /M] | Structure (SMILES) | Activity (BXPC-3 [1]) | Activity (ASPC1 [2]) | Activity (MIA PaCa-2 [3]) | Activity [4] | Activity (ASPC1 [5]) | Activity (BXPC-3 [6]) | Activity (MIA PaCa-2 [7]) | Activity [8] | Activity (MIA PaCa-2 [12]) | Activity (MIA PaCa-2 [13]) |
| --- | --- | --- | --- | --- | --- | --- | --- | --- | --- | --- | --- | --- | --- | --- | --- |
| Active | 2.03 | inactive |  |  | OC[C@@H]1O[C@H](n2cnc3c(NCc4ccco4)ncnc32)[C@H](O)[C@@H]1O | Active | Active | Active | Toxic | Active | Active | Active | Toxic |  |  |
|  |  | inactive | Active | 2.49 | O=C(Nc1ccc(C(=O)O)cc1)Nc1ccc(-c2nc(N3CCOCC3)nc(N3CCOCC3)n2)cc1 | Active | Active | Active | Toxic | Active | Active | Active | Toxic |  |  |
|  |  | inactive |  |  | Cc1nc2ccccn2c1-c1csc(Nc2ccc(C(=O)O)cc2)n1 | Active | Active | Active | Toxic |  |  |  |  |  |  |
